Series [1] relates to MDCK-II. Put plainly: Cytotoxicity against MDCK2 cells assessed as reduction in cell viability at 10 uM after 72 hrs by MTT assay. Type of series: cell-based, Canis lupus familiaris. The note with it: dog. In outline: (§1)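 Single-concentration screen at 10 µM in MDCK II BCRP and parental MDCK II cells. MTT assay, 72 h at 37 °C, 5% CO2. Viability referenced to culture medium (100%) and 10% DMSO (0%). Mean ± SEM of at least three independent experiments with duplicates.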
On the technique in general: Tetrazolium assays rely on reduction of a dye to a coloured formazan, in cell work by metabolically active cells.

Series [2] addresses T1, ATP-dependent translocase ABCB1 (Homo sapiens, UniProt P08183). Description: Inhibition of human ABCB1-mediated multidrug resistance in human A2780/ADR cells assessed as potentiation of doxorubicin-induced cytotoxicity by measuring half maximal reversal concentration after 72 hrs by MTT assay. Type of series: cell-based.
Series [3] addresses T2, ABCG2 (Homo sapiens, UniProt Q9UNQ0).
T2 sequence (Q9UNQ0 whole entry): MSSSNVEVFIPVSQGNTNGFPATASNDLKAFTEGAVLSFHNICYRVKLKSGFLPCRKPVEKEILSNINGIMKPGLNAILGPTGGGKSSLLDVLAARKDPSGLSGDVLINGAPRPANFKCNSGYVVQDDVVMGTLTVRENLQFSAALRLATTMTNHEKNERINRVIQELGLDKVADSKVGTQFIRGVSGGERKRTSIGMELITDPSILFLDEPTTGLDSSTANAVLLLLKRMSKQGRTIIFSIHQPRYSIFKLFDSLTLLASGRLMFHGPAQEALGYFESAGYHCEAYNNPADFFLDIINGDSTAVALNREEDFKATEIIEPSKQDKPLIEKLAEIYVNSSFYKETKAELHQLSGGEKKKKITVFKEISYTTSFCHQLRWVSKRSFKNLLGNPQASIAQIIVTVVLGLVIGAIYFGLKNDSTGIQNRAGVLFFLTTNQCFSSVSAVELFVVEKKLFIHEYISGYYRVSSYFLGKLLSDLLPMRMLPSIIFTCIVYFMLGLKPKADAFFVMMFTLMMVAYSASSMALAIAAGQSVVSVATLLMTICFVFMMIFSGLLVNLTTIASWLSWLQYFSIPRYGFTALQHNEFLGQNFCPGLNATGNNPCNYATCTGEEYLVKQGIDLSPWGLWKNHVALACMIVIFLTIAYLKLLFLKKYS
Put plainly: Inhibition of human ABCG2 expressed in MDCK2 cells co-expressing GFP preincubated for 15 mins followed by pheophorbideA addition and measured after 2 hrs by flow cytometric analysis relative to control. Type of series: cell-based, MDCK-II. The settings on record: probe pheophorbide A, read-out: Imax. In general terms: In flow cytometry, cells or beads pass a laser one at a time.

The target in series [4] is T3, Broad substrate specificity ATP-binding cassette transporter ABCG2 (Homo sapiens, UniProt Q9UNQ0).
T3 sequence (Q9UNQ0 whole entry): T2 sequence (Q9UNQ0 whole entry)
Put plainly: Inhibition of human ABCG2 expressed in MDCK2 cells co-expressing GFP preincubated for 30 mins followed by Hoechst 33342 addition and measured every 60 sec for 120 mins by fluorescence assay. Type of series: cell-based, MDCK-II. The procedure, abridged:
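MDCK II cells transfected with human ABCG2 cDNA C-terminally fused to GFP. Hoechst 33342 added at 1 µM final. Fluorescence (ex 355, em 460 nm) read every 60 s for 120 min. Steady-state means vs log concentration fitted by 3- or 4-parameter logistic to give IC50.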

Series [5] has as its target Multidrug resistance-associated protein 1 (Homo sapiens, UniProt P33527). Put plainly: Inhibition of human ABCC1-mediated multidrug resistance in MDCK2 cells assessed as potentiation of doxorubicin-induced cytotoxicity by measuring half maximal reversal concentration after 72 hrs by MTT assay. The note with it: mdck-ii. Type of series: cell-based.
Series [6] deals with T3, Broad substrate specificity ATP-binding cassette transporter ABCG2. Description: Inhibition of human ABCG2 expressed in MDCK2 cells co-expressing GFP preincubated for 15 mins followed by pheophorbideA addition and measured after 2 hrs by flow cytometric analysis. Type of series: cell-based, MDCK-II. The procedure, abridged: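 Pheophorbide A added to 0.5 µM final and incubated 2 h. Read by flow cytometry (ex 488, em 695/50 nm); GFP expression checked at 525/30 nm. IC50 from 3- or 4-parameter logistic fit.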

Series [7] relates to MDCK-II. Description: Cytotoxicity against MDCK2 cells over expressing human ABCG2 at 10 uM assessed as reduction in cell viability after 72 hrs by MTT assay. Type of series: ADME, cell-based, Canis lupus familiaris. The note with it: dog. The procedure, abridged: as §1
Series [8] addresses T2, ABCG2. Description: Inhibition of human ABCG2 expressed in MDCK2 cells co-expressing GFP preincubated for 30 mins followed by Hoechst 33342 addition and measured every 60 sec for 120 mins by fluorescence assay relative to control. Type of series: cell-based, MDCK-II. The settings on record: probe Hoechst 33342, read-out: Imax. The procedure, abridged:
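MDCK II cells transfected with human ABCG2 cDNA C-terminally fused to GFP. Steady-state means vs log concentration fitted by 3- or 4-parameter logistic to give IC50.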

Series [9] has as its target T1, ATP-dependent translocase ABCB1. Put plainly: Inhibition of human ABCB1 expressed in A2780/ADR cells preincubated for 30 mins followed by calcein AM addition and measured every 60 secs for 60 mins by fluorescence assay. Type of series: cell-based. In outline:
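ABCB1 in A2780/ADR cells (kept resistant by one passage in 1 µM doxorubicin every 10 passages). 30,000 cells per well in Krebs-HEPES buffer, preincubated 30 min at 37 °C with inhibitor. Calcein AM added from a 3.125 µM solution. Fluorescence (ex 485, em 520 nm) read every 60 s for 60 min. Initial linear slopes vs log concentration fitted to give IC50.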

Series [10] has as its target T3, Broad substrate specificity ATP-binding cassette transporter ABCG2. Put plainly: Inhibition of ABCG2 in human MCF7/MX cells at 1 uM incubated for 2 hrs in presence of pheophorbide A by confocal laser scanning microscopic method. Type of series: cell-based. The note with it: mcf7x. The procedure, abridged: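 MCF-7/MX cells, 1×10^5 per dish, grown 48 h to 50-60% confluence, then switched to Krebs-HEPES buffer. Pheophorbide A (0.5 µM) applied with inhibitor (1 µM) for 2 h at 37 °C, 5% CO2. Confocal imaging at ex 405 nm, em 662-737 nm, stage at 37 °C; parental MCF-7 imaged for comparison.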

The nature of series [11]: Up regulation of ABCG2 in MDCK2 cells at 0.5 uM after 4 days by Western blot analysis. The settings on record: time 4 day. Type of series: functional, Canis lupus familiaris, MDCK-II. The procedure, abridged: (§2)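 ABCG2-GFP MDCK II cells seeded in T25 flasks (86,000 for 4 days, 17,200 for 7 days). Exposed to modulator (10 nM) and/or SN-38 (0.5 µM) for 4 or 7 days. 15 µg protein run on stain-free 10% SDS-PAGE and transferred to PVDF. Probed with BXP-21 (1:200, overnight, 4 °C) and HRP secondary, ECL detection. Bands normalised to total protein and to the untreated control; one-sample t-test.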
(In general: A western blot detects proteins with antibodies after separation by electrophoresis.)

The test system of series [12] is MDCK-II. Put plainly: Cytotoxicity against MDCK2 cells over expressing human ABCG2 assessed as reduction in cell viability at 0.5 uM by after 3 days by MTT assay. The settings on record: Canis lupus familiaris, time 3.0 day. Type of series: functional, cell-based.
The nature of series [13]: Up regulation of ABCG2 in MDCK2 cells at 0.5 uM after 7 days by Western blot analysis. Type of series: functional, Canis lupus familiaris, MDCK-II. The note with it: time 7 day. In outline: as §2
A short description of series [14]: Effect on total ABCG2 in MDCK2 cells at 0.5 uM after 4 to 7 days by Western blot analysis. Type of series: ADME, cell-based, Canis lupus familiaris. The settings on record: dog, mdck-ii, time 4-7 day. In outline:
as §2

The source made the active and inactive calls. The rule behind the calls is not given here.

T1 sequence (P08183 whole entry): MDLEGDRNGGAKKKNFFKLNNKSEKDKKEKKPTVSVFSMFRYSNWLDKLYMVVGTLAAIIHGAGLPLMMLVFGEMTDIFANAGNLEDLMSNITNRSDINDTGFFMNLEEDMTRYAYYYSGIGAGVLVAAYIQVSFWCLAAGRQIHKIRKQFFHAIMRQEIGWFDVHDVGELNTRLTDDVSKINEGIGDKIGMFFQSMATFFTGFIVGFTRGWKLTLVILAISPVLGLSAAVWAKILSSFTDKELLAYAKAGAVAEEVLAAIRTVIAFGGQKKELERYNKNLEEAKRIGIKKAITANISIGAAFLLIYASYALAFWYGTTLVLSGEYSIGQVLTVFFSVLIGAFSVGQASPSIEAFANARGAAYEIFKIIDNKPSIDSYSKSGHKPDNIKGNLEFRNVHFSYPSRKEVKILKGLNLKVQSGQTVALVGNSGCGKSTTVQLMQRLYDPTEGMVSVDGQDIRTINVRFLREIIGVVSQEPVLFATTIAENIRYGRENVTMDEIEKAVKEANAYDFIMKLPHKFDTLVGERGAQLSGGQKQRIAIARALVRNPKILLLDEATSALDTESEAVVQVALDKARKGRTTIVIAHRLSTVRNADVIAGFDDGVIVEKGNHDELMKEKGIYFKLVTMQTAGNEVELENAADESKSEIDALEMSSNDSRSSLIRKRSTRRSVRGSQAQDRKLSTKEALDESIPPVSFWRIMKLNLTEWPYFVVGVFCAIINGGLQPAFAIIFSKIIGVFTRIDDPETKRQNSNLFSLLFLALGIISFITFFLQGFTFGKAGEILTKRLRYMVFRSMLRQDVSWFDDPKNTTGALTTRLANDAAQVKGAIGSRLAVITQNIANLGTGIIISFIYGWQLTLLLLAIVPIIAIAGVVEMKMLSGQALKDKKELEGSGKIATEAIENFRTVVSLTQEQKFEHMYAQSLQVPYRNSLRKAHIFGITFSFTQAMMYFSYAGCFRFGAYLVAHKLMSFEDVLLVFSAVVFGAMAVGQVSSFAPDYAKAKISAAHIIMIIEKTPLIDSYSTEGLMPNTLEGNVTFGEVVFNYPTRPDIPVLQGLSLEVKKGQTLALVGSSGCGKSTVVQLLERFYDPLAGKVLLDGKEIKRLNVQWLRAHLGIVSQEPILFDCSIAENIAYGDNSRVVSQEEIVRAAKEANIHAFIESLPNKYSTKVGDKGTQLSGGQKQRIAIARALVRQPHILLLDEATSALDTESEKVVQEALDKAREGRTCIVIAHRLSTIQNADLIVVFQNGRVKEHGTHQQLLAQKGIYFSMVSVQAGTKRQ
Multidrug resistance-associated protein 1, sequence (P33527 whole entry): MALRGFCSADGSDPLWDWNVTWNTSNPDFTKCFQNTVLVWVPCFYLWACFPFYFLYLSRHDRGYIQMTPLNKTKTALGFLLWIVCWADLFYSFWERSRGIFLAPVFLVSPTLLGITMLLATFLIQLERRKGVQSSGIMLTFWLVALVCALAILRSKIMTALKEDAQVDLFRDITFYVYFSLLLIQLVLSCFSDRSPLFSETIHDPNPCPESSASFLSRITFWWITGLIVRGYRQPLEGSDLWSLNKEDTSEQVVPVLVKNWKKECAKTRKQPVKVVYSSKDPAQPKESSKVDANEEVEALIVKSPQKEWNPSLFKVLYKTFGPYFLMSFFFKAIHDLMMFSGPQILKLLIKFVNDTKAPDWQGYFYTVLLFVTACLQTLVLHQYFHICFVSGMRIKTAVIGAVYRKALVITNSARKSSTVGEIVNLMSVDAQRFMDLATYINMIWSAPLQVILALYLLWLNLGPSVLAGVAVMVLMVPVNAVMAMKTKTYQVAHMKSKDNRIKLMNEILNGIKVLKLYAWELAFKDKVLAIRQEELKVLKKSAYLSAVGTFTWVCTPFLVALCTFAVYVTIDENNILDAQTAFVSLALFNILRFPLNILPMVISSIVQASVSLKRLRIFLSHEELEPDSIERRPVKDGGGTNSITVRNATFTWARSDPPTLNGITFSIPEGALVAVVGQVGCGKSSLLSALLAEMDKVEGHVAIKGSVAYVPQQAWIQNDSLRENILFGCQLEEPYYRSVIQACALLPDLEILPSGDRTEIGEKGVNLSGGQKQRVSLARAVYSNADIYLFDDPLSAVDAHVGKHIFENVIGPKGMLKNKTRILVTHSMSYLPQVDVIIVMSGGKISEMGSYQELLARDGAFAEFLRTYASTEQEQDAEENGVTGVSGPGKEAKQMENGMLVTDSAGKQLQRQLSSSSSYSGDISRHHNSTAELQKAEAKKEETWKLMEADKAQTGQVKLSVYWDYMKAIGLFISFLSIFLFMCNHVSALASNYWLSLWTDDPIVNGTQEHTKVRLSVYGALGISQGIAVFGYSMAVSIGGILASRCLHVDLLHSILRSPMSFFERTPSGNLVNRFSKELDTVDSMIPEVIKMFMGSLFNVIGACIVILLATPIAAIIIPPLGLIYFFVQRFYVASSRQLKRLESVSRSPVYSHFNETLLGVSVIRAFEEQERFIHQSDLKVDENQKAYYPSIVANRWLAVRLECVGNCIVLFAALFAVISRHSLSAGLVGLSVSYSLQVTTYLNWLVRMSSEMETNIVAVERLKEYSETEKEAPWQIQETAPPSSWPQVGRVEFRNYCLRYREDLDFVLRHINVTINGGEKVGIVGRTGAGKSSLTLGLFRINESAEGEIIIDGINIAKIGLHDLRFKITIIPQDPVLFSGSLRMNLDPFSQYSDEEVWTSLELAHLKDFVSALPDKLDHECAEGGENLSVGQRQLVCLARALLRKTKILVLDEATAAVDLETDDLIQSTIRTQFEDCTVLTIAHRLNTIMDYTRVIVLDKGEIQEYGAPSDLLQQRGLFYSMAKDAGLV

In the case of `COc1cc(Nc2cc(C)nc(-c3ccccc3)n2)ccc1Br`, the Activity result with MDCK-II [1] and in the series on MDCK-II [7] was “Non-Toxic” in each case. Also, the “inhibition (INH)” value in [2] and in series [5] was “Not Active” in each case. Moreover, the Emax at 2 h at ABCG2 [3] turned out to be 53%; on ABCG2 [8] it was 100%. In addition, the IC50 was 0.28 µM in series [4], 0.328 µM in series [6] and 5.03 µM in [9].

Turning to `Cc1cc(Nc2ccc3nccnc3c2)nc(-c2ccccc2)n1`, the Activity result in the series with MDCK-II [1] and in the series on MDCK-II [7] was “Non-Toxic” each time. The Emax at 2 h at ABCG2 [3] is 100%. Further, the values for the IC50 in series [6] and in series [9] were 0.312 µM and 13.4 µM, respectively. Further, in [10], the “inhibition (INH)” value is listed as “Active”.

In the case of `CCc1c2c(nc3ccc(O)cc13)-c1cc3c(c(=O)n1C2)COC(=O)C3(O)CC` (stereo not drawn), the results for the “fold change (FC)” value in [11] and in series [13] were 2 and 5, respectively. Besides, the result in the series with MDCK-II [12] was inactive. The Activity entry in series [14] is reported as “Non-Toxic”.

Consider `Cc1cc(Nc2cccc(Br)c2)nc(-c2ccccc2)n1`, for which the Activity entry in the series with MDCK-II [1] and with MDCK-II [7] was “Non-Toxic” in each case. The “inhibition (INH)” value in series [2] and in series [5] was “Not Active” each time. Moreover, the Emax at 2 h at ABCG2 [3] was found to be 83%; on ABCG2 [8] it was 100%. Also, the IC50 in series [4] was 0.892 µM; in [6], 0.386 µM; in [9] it was 7.14 µM.

The term IC50 denotes the midpoint of a concentration-inhibition curve.
